Reference: ChEMBL document CHEMBL4251645, “Synthesis of C3-Neoglycosides of digoxigenin and their anticancer activities” (2018)
Activity calls are given as the source filed them. The rule behind the calls is not given here.

Experiments:
NCI-H460 [1] = test: Induction of Nur77 protein expression in human NCI-H460 cells at 20 nM after 3 hrs by Western blot assay; type: functional, cell-based
In short: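 NIH-H460 cells exposed to 20 nM glycoside for 3 h and lysed. Equal lysate amounts run on 8% SDS-PAGE and blotted to PVDF, then blocked in 5% milk/TBST for 1 h. Anti-Nur77 (1:1000) applied overnight at 4 °C, secondary antibody for 1 h, ECL detection. β-actin (1:10000) reprobe served as loading control.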

NCI-H460 [2] = test: Cytotoxicity against human NCI-H460 cells assessed as reduction in cell viability at 50 nM after 48 hrs by MTT assay; type: functional, cell-based
In short: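 NIH-H460 cells (ATCC; RPMI 1640, 10% FBS, L-glutamine, penicillin/streptomycin) seeded at 3 × 10^3/well, then given medium with 50 nM glycoside for 48 h. MTT ([…]) added for 4 h at 37 °C, formazan dissolved in DMSO, absorbance at 560 nm.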

[3] = target: Nuclear receptor subfamily 4immunitygroup A member 1 (Homo sapiens) (UniProt P22736); test: Induction of Nur77 protein translocation from nucleus to cytoplasm in human NCI-H460 cells at 20 nM after 9 hrs by DAPI staining based immunofluorescence microscopic method; type: cell-based
In short: (§1)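 NIH-H460 cells given 20 nM glycoside for 3, 6 and 9 h. Cells permeabilized with 0.1% Triton X-100 for 15 min and blocked in 1% BSA for 30 min. Anti-Nur77 applied at 37 °C for 1 h, then Cy3 anti-rabbit IgG for 30 min at room temperature. DAPI stained nuclei; confocal imaging scored Nur77 nuclear versus cytoplasmic location.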

[4] = target: Nuclear receptor subfamily 4immunitygroup A member 1 (Homo sapiens) (UniProt P22736); test: Induction of Nur77 protein translocation from nucleus to cytoplasm in human NCI-H460 cells at 20 nM by DAPI staining based immunofluorescence microscopic method; type: cell-based; conditions: TDE = time-dependent effect; in short: as §1
NCI-H460 [5] = test: Induction of apoptosis in human NCI-H460 cells assessed as live cells at 20 nM after 12 hrs by Annexin V-FITC/propidium iodide staining based flow cytometry (reference value: 91.81%); type: functional
In short: (§2)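 NIH-H460 cells seeded at 1 × 10^5/well and given 20 nM glycoside for 12 h. Cells trypsinized, spun at 1,500 rpm for 5 min and resuspended in Annexin V binding buffer. Annexin V-FITC stain for 15 min, then propidium iodide for 5 min. Populations quantified by FACS Calibur flow cytometry.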

NCI-H460 [6] = test: Induction of apoptosis in human NCI-H460 cells assessed as early apoptotic cells at 20 nM after 12 hrs by Annexin V-FITC/propidium iodide staining based flow cytometry (reference value: 4.72%); type: functional; in short: as §2
NCI-H460 [7] = test: Induction of apoptosis in human NCI-H460 cells assessed as late apoptotic cells at 20 nM after 12 hrs by Annexin V-FITC/propidium iodide staining based flow cytometry (reference value: 2.54%); type: functional; in short: as §2
NCI-H460 [8] = test: Induction of apoptosis in human NCI-H460 cells assessed as necrotic cells at 20 nM after 12 hrs by Annexin V-FITC/propidium iodide staining based flow cytometry (reference value: 0.93%); type: functional; in short: as §2
NCI-H460 [9] = test: Induction of apoptosis in human NCI-H460 cells assessed as live cells after 12 hrs by Annexin V-FITC/propidium iodide staining based flow cytometry (reference value: 91.81%); type: functional
NCI-H460 [10] = test: Induction of apoptosis in human NCI-H460 cells assessed as early apoptotic cells after 12 hrs by Annexin V-FITC/propidium iodide staining based flow cytometry (reference value: 4.72%); type: functional
NCI-H460 [11] = test: Induction of apoptosis in human NCI-H460 cells assessed as late apoptotic cells after 12 hrs by Annexin V-FITC/propidium iodide staining based flow cytometry (reference value: 2.54%); type: functional
NCI-H460 [12] = test: Induction of apoptosis in human NCI-H460 cells assessed as necrotic cells after 12 hrs by Annexin V-FITC/propidium iodide staining based flow cytometry (reference value: 0.93%); type: functional

Chain of Nuclear receptor subfamily 4immunitygroup A member 1 (Homo sapiens) (P22736 whole entry): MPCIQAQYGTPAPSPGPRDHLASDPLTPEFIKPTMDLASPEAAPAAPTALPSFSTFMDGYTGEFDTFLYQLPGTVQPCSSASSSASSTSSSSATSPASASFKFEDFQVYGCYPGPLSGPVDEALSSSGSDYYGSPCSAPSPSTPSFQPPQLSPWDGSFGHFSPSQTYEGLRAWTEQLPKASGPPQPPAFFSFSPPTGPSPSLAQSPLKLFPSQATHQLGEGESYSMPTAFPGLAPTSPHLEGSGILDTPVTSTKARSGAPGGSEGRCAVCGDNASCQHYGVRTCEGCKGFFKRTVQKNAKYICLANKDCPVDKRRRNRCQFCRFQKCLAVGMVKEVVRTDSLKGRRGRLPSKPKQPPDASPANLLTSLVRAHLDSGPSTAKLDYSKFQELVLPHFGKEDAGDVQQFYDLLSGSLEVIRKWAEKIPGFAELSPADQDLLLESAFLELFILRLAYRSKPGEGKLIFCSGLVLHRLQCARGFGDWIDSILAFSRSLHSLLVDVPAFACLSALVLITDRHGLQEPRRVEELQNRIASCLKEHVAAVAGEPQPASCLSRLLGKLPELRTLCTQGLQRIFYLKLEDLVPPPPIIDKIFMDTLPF

C[C@]12CC[C@H](OC3O[C@H](CO)[C@@H](O[C@@H]4O[C@H](CO)[C@@H](O)[C@H](O)[C@H]4O)[C@H](O)[C@H]3O)C[C@H]1CC[C@@H]1[C@@H]2C[C@@H](O)[C@]2(C)[C@@H](C3=CC(=O)OC3)CC[C@]12O (stereo not given in full)
Activity (NCI-H460 [1]): Active

C[C@@H]1OC(O[C@H]2CC[C@@]3(C)[C@H](CC[C@@H]4[C@@H]3C[C@@H](O)[C@]3(C)[C@@H](C5=CC(=O)OC5)CC[C@]43O)C2)[C@@H](O)[C@H](O)[C@@H]1O (stereo not given in full)
Activity (NCI-H460 [2]): Active
Activity (NCI-H460 [1]): Active
Activity [3]: Active
Activity [4]: Tde
Activity (NCI-H460 [5]): 61.75%
Activity (NCI-H460 [6]): 25.02%
Activity (NCI-H460 [7]): 9.01%
Activity (NCI-H460 [8]): 4.21%

C[C@H]1O[C@@H](O[C@H]2[C@@H](O)C[C@H](O[C@H]3[C@@H](O)C[C@H](O[C@H]4CC[C@@]5(C)[C@H](CC[C@@H]6[C@@H]5C[C@@H](O)[C@]5(C)[C@@H](C7=CC(=O)OC7)CC[C@]65O)C4)O[C@@H]3C)O[C@@H]2C)C[C@H](O)[C@@H]1O [DIGOXIN]
Activity (NCI-H460 [9]): 90.71%
Activity (NCI-H460 [10]): 4.06%
Activity (NCI-H460 [11]): 4.64%
Activity (NCI-H460 [12]): 0.6%

C[C@]12CC[C@@H](O)C[C@H]1CC[C@@H]1[C@@H]2C[C@@H](O)[C@]2(C)[C@@H](C3=CC(=O)OC3)CC[C@]12O
Activity (NCI-H460 [1]): Active

C[C@]12CC[C@H](OC3OC[C@@H](O)[C@@H](O)[C@H]3O)C[C@H]1CC[C@@H]1[C@@H]2C[C@@H](O)[C@]2(C)[C@@H](C3=CC(=O)OC3)CC[C@]12O (stereo not given in full)
Activity (NCI-H460 [2]): Active
Activity (NCI-H460 [1]): Active
Activity [3]: Active
Activity [4]: Tde
Activity (NCI-H460 [5]): 83.97%
Activity (NCI-H460 [6]): 10.21%
Activity (NCI-H460 [7]): 4.58%
Activity (NCI-H460 [8]): 1.24%

C[C@]12CC[C@H](OC3O[C@H](CO)[C@H](O)[C@H](O)[C@H]3O)C[C@H]1CC[C@@H]1[C@@H]2C[C@@H](O)[C@]2(C)[C@@H](C3=CC(=O)OC3)CC[C@]12O (stereo not given in full)
Activity (NCI-H460 [1]): Active

C[C@@H]1OC(O[C@H]2CC[C@@]3(C)[C@H](CC[C@@H]4[C@@H]3C[C@@H](O)[C@]3(C)[C@@H](C5=CC(=O)OC5)CC[C@]43O)C2)[C@H](O)[C@H](O)[C@H]1O (stereo not given in full)
Activity (NCI-H460 [2]): Active
Activity (NCI-H460 [1]): Active
Activity [3]: Active
Activity [4]: Tde
Activity (NCI-H460 [5]): 83.59%
Activity (NCI-H460 [6]): 9.35%
Activity (NCI-H460 [7]): 5.5%
Activity (NCI-H460 [8]): 1.55%

C[C@]12CC[C@@H](OC3O[C@H](CO)[C@@H](O)[C@H](O)[C@@H]3O)C[C@H]1CC[C@@H]1[C@@H]2C[C@@H](O)[C@]2(C)[C@@H](C3=CC(=O)OC3)CC[C@]12O (stereo not given in full)
Activity (NCI-H460 [1]): Active

C[C@H]1O[C@@H](O[C@H]2[C@@H](O)CC(O[C@H]3CC[C@@]4(C)[C@H](CC[C@@H]5[C@@H]4C[C@@H](O)[C@]4(C)[C@@H](C6=CC(=O)OC6)CC[C@]54O)C3)O[C@@H]2C)C[C@H](O)[C@@H]1O (stereo not given in full)
Activity (NCI-H460 [1]): Active

C[C@]12CC[C@H](OC3O[C@H](CO)[C@@H](O)[C@H](O)[C@H]3O)C[C@H]1CC[C@@H]1[C@@H]2C[C@@H](O)[C@]2(C)[C@@H](C3=CC(=O)OC3)CC[C@]12O (stereo not given in full)
Activity (NCI-H460 [2]): Active

C[C@]12CC[C@H](OC3O[C@H](CO)[C@@H](O[C@@H]4O[C@H](CO)[C@H](O)[C@H](O)[C@H]4O)[C@H](O)[C@H]3O)C[C@H]1CC[C@@H]1[C@@H]2C[C@@H](O)[C@]2(C)[C@@H](C3=CC(=O)OC3)CC[C@]12O (stereo not given in full)
Activity (NCI-H460 [1]): Active
